MrgX1 allo act: positive allosteric modulators of MrgX1, primary screen, HEK293 cells, Fluo-4 calcium flux; FDSS; active compounds read high; B-score at 10 µM; 0.63% of 310,000 active; AID 588675, 2011;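 active means plate-corrected calcium response at least 3 library SD above typical, normal starting fluorescence, not activating the receptor alone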;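 further: compound read alongside a low EC10 to EC30 dose of BAM8-22 agonist; peak minus trough fluorescence over baseline measured at the second addition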
Target sequence (Q96LB2 whole entry, looked up): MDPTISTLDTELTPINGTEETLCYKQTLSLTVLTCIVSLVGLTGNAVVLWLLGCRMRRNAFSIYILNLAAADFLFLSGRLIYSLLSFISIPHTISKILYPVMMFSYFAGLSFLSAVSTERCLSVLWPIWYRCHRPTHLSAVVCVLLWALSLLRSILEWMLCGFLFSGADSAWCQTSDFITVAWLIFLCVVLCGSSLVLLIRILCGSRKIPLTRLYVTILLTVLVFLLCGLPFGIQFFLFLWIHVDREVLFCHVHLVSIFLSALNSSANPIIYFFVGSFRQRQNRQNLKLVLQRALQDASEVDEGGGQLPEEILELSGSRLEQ
RGS4 act: RGS4 potentiators or activators, primary screen, cell-based, HEK293 M3R inducible RGS4, calcium flux. carbachol calcium flux Fluo4; active compounds read low. B-score at 10 µM. AID 463111, 2010. 0.92% of 310,000 active;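 active means B-score of the integrated calcium signal more than 4 SD below the library mean, with starting fluorescence not abnormally high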;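 further: negative B-score means reduced calcium response which marks RGS4 activation or potentiation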
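Material: M3R-expressing HEK293 line, RGS4 induced by doxycycline | Schedule: Overnight RGS4 induction, 30 min dye load 37 °C, 20 min compound RT | Measured by: Fluo4 fluorescence kinetic imaging of calcium | Read-out: Integrated calcium ratio converted to B score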
MrgX1 agonist: agonists of human MrgX1 receptor, primary screen, HEK293 cells, Fluo-4 calcium flux; Mas-related G-protein coupled receptor member X1 (Homo sapiens), Q96LB2; Fluo-4 calcium fluorescence, agonist mode; active compounds read high; B-score at 10 µM; 0.44% of 310,000 active;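 active means calcium response B-score plate-corrected fluorescence ratio at least 3 library SD, with starting fluorescence B-score inside 5 SD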
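System: HEK293 cells stably expressing human MrgX1 receptor; Dosing: test compound in the initial addition of three; Schedule: overnight plating, then 30 min 37 °C plus 30 min room-temperature dye loading; Detection: kinetic calcium dye fluorescence, Fluo-4 NW; Controls: per-plate positive and negative controls for Z′ factor.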
MrgX1 antagonist: antagonists of human MrgX1 receptor, primary screen, HEK293 cells, Fluo-4 calcium flux; 1.3% of 310,000 active; BAM8-22 antagonism; active compounds read low; B-score at 10 µM; AID 588676, 2011; Mas-related G-protein coupled receptor member X1 (Homo sapiens), Q96LB2;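 active means calcium-response B-score plate-corrected more than 3 library SD below zero, starting fluorescence within 5 deviations, no agonist response on first addition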;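 further: peak minus trough fluorescence over baseline after final BAM8-22 challenge near maximal dose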
RGS4 block: RGS4 inhibitors, primary screen, cell-based, HEK293 M3R inducible RGS4, calcium flux | Regulator of G-protein signaling 4 (Homo sapiens), P49798 | 0.45% of 310,000 active | AID 463165, 2010 | B-score at 10 µM | Fluo-4 calcium flux; active compounds read high; triggered by carbachol at its EC20;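 active means B-score, a plate-corrected calcium signal, over three deviations above library mean, with baseline fluorescence within five deviations of library mean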;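 further: RGS4 expression induced by doxycycline in cells with stable M3 receptor; B-score is computed from the integrated fluorescence ratio over baseline after carbachol; higher B-score means a larger calcium signal and so more RGS4 inhibition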
Target sequence (P49798 whole entry, looked up): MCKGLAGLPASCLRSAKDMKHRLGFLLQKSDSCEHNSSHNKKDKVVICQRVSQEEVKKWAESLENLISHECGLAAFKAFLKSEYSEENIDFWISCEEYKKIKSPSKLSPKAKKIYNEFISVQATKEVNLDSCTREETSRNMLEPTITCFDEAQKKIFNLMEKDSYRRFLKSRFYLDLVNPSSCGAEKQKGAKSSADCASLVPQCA
MrgX1 PAM conf: MrgX1 positive allosteric modulators, duplicate retest, confirmation, HEK293 cells, Fluo-4 calcium flux; shares compounds with MrgX1 allo act; Fluo-4 calcium fluorescence, FDSS; activation (ratio percentage), % at 10 µM; 13% of 1,200 active; AID 602413, 2012;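 active means ratio at least 3 SD above the weak peptide control, stable starting fluorescence, no direct agonism earlier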;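 further: compound followed by low BAM8-22 agonist challenge near EC20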
HEK293 Ca flux: nonspecific calcium signal in parental HEK293, confirmation, counter-screen for MrgX1 antagonist project, parental HEK293 cells, Fluo-4 calcium flux. shares compounds with MrgX1 antagonist. Fluo-4 calcium fluorescence, FDSS. fluorescence ratio F(max-min)/F0 at 10 µM. 2% of 4,000 active;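 active means duplicate-averaged calcium fluorescence ratio at least three times the standard deviation of buffer wells, a nonspecific response in parental cells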
HEK293 Ca counter: calcium response in parental HEK293 cells, primary screen, counter-screen for MrgX1 allosteric activator project, cell-based, Fluo-4 calcium flux, duplicate | shares compounds with MrgX1 antagonist | Fluo-4 fluorescence ratio; active compounds read high | fluorescence ratio F(max-min)/F0 at 10 µM | 0.4% of 4,000 active | AID 624114, 2012;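 active means calcium fluorescence ratio, averaged over duplicates, at least 3 SD of the buffer-well ratio, meaning a nonspecific response in receptor-free cells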;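 further: untransfected parental HEK293 lacking MrgX1 used as counterscreen for MrgX1 allosteric activators; fluorescence change taken during the second addition on a kinetic imager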
HEK293 Ca cntr2: calcium response in parental HEK293 cells, primary screen, counter-screen for MrgX1 agonist project, cell-based, Fluo-4 calcium flux, duplicate, agonist mode; Fluo-4 calcium fluorescence (FDSS); active compounds read high; fluorescence ratio F(max-min)/F0 at 10 µM; shares compounds with MrgX1 antagonist; 8.7% of 4,000 active;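 active means calcium fluorescence ratio at least three times the spread of buffer wells, meaning a non-specific response in parental cells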
Numbers without * were called inactive; i = inactive; / = not tested or not shown. The list is not random: actives were taken first. Their share in the collection is about 3.5%.

SMILES	MrgX1 allo act	RGS4 act	MrgX1 agonist	MrgX1 antagonist	RGS4 block	MrgX1 PAM conf	HEK293 Ca flux	HEK293 Ca counter	HEK293 Ca cntr2
Cc1ccc(NC2=NC(c3ccccc3)n3c(nc(C)cc3=O)N2)c(C)c1 (stereo unspecified)	122*	i	i	i	i	i	i	i	i
COc1ccc(Nc2nc3ccccc3n3nnnc23)cc1	13*	i	i	i	i	i	i	i	i
Cc1cccc2cc3ccccc3nc12	9.2*	i	i	i	i	i	i	i	i
O=C(Nc1ccc(F)cc1)c1ccccc1CC[N+](=O)[O-]	i	i	i	i	i	/	/	/	/
CC12COC3(C(=O)Nc4ccccc4)CC1CCC32C (stereo unspecified)	9.7*	i	i	i	i	i	i	i	i
O=C(c1ccc([N+](=O)[O-])cc1)N1CCN(c2ncccn2)CC1	i	i	i	i	i	/	/	/	/
COc1ccc(-c2cc(CNS(=O)(=O)c3ccc(F)cc3)on2)cc1	i	i	i	i	i	/	/	/	/
Cc1cccc(C(=O)NNC(=O)c2ccco2)c1	i	i	i	i	i	/	/	/	/
Cc1cccc2cc3c(N)c(C#N)sc3nc12	i	i	i	i	i	/	/	/	/
Nc1nc2c(ncn2[C@H]2C[C@H](O)[C@@H](CO)O2)c(=O)[nH]1	i	i	i	i	i	/	/	/	/
S=C(Nc1ccccc1)Nc1ccc(Cl)cc1Cl	i	i	i	i	i	/	/	/	/
Cn1c(N)c(N2CCN(c3ccccc3)CC2)c(=O)[nH]c1=O	i	i	i	i	i	/	/	/	/
Cn1c(=O)c2c(nc(N3CCCCCC3)n2Cc2cccc3ccccc23)n(C)c1=O	7.5*	i	i	i	i	i	i	51*	i
COc1ccc(CCNS(=O)(=O)c2ccc3c(c2)NC(=O)CO3)cc1OC	33*	i	i	i	i	i	i	i	i
N#Cc1cc(-c2ccccc2)nnc1Sc1ccc(F)cc1	i	i	i	i	i	/	/	/	/
CCOC(=O)c1c(-c2ccc(C)s2)csc1N	9.1*	i	i	i	i	i	i	i	i
CCOc1cc(/C=N/NC(=O)c2cc3c(ccc4ccccc43)o2)ccc1O	i	i	i	i	i	/	/	/	/
Cn1c(SCC(=O)N2CCCC2=O)nnc1-c1ccccc1F	8.8*	i	i	i	i	i	i	i	i
COc1cc(NC(=O)C2CCCC2)c(OC)cc1Cl	6.6*	i	i	i	i	i	i	i	i
O=C(c1ccco1)N1CCN(Cc2cc(=O)c(OCc3ccccc3Cl)co2)CC1	i	i	i	i	i	/	/	/	/
O=C1NN(c2ccccc2)C(=O)/C1=C/c1coc2ccccc2c1=O	i	i	i	i	i	/	/	/	/
S=C(NCc1cccnc1)Nc1cccc(Cl)c1	i	i	i	i	i	/	/	/	/
CCc1cccc(NS(=O)(=O)c2ccc3c(c2)NC(=O)C(C)S3)c1 (stereo unspecified)	16*	i	i	i	i	i	i	i	i
Cc1ccccc1NC(=O)c1sc2nc(N3CCOCC3)c3c(c2c1N)CCCC3	7.2*	i	i	i	i	i	i	i	i
COc1ccc(CC(=O)Nc2ccccc2Oc2ccccc2)cc1	8.3*	i	i	i	i	i	i	i	i
SMILES	MrgX1 allo act	RGS4 act	MrgX1 agonist	MrgX1 antagonist	RGS4 block	MrgX1 PAM conf	HEK293 Ca flux	HEK293 Ca counter	HEK293 Ca cntr2
CCN1C(=O)CSC1=NC1C2CC3CC(C2)CC1C3 (stereo unspecified)	14*	i	i	i	i	i	i	i	i
O=C(CCl)N(CCc1ccccc1)CCc1ccccc1	7.7*	i	i	i	i	i	i	i	i
Cn1c(=O)c2c(nc(CN3CCc4ccccc4C3)n2Cc2ccccc2)n(C)c1=O	17*	i	i	i	i	13%*	i	i	i
COC(=O)Cc1cc(=O)n(-c2nc3ccccc3[nH]2)[nH]1	15*	i	i	i	i	i	i	i	i
CCc1nonc1NC(=O)COc1ccc(Cl)c(C)c1	12*	i	i	i	i	i	i	i	i
CC1(C)CC2CC(C)(CN2Cc2c(O)ccc3ccccc23)C1 (stereo unspecified)	7.4*	i	i	i	i	i	i	i	53*
COc1cccc(CN2CC(C(=O)N(C)Cc3ccc(C)cc3)CCC2=O)c1 (stereo unspecified)	i	i	i	i	i	/	/	/	/
C=C/C(C)=C/C[C@H]1C(=C)CCC2[C@](C)(C(=O)O)CCC[C@@]21C (stereo partly specified)	7.4*	/	i	i	/	i	i	i	i
C=CCSc1nnc(-c2ccccc2N=Cc2c(C)[nH]n(-c3ccccc3)c2=O)c(=O)[nH]1	8.7*	i	i	i	i	i	i	i	i
CC(C)CN(C(=O)c1cc(=O)[nH]c2ccccc12)c1c(N)n(Cc2ccccc2)c(=O)[nH]c1=O	i	i	i	i	i	/	/	/	/

Compound activity deposited in PubChem BioAssay by Johns Hopkins Ion Channel Center.
